HSF1 inh – HSF1 inhibition; NIH3T3-HGL HSE-luciferase, MG132-induced, luminescence 8 h; hits give low values; activity change, negative = inhibition, % at 7.5 µM (by protocol); 300,000 compounds, 0.77% hits; AID 2098;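 active = more than half of replicate wells show activity change below -50%, luminescence cut by over half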;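 note: luciferase reports HSF-1 transcriptional activity via heat shock element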
T cruzi inh – T. cruzi replication inhibition; AID 1885; T. cruzi beta-gal in NIH3T3, luminescence, 90 h; inhibition, % (no concentration beside the values); 300,000 compounds, 1.4% hits;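 active = mean inhibition across valid replicates above about 55%, limit read from the data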;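 note: signal also drops with host cell toxicity which is not excluded here; higher percent means less beta-gal luminescence so fewer parasites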
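Incubation – ≥90 h infection period, 3 h prior cell attachment · System – NIH/3T3 fibroblasts plus reporter T. cruzi · Doses – compound pinned at 50 nL/well, DMSO · Read-out basis – percent inhibition of parasite-derived β-gal signal · Signal – luminescent β-galactosidase signal after 60 min lysis · Also added – 5000 T. cruzi trypomastigotes/well · Medium – Low-serum DMEM with 2% FBS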
Lmaj promast – inhibitors of Leishmania major promastigote growth | Leishmania major promastigotes, resazurin fluorescence viability | inhibition, % at 10 µM | 200,000 compounds, 9% hits; in the data active = inhibition above about 50%;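 note: promastigotes grown with compound for 44 hours at 28 °C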
HSF-1 act – increases HSF-1 driven luciferase reporter signal. NIH3T3-HGL HSF-1 luciferase reporter, MG132, 8 h; 100% = twice DMSO control signal. 300,000 compounds, 1.7% hits. AID 504408. activation, % at 9 µM;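 active = mean replicate activation of at least 50% with a set share of replicates each reaching 50%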
Hsp70 act – switches on Hsp70 transcription. HeLa Hsp70 promoter luciferase reporter, luminescence; scaled: vehicle 0, proteasome-inhibitor control 100%. activation, % at 10 µM. 200,000 compounds, 0.04% hits. AID 1203;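 active = activation above the mean across all tested compounds plus 3 SD, cutoff set per campaign, cut at about 5.5% in these data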
Numbers stand for hits; - = inactive; ? = inconclusive; . = not tested or not shown. Only a selection was taken, and hits are over-represented in it overall.

SMILES	HSF1 inh	T cruzi inh	Lmaj promast	HSF-1 act	Hsp70 act
CN(C)CCCN(C(=O)c1cccs1)c1nc2cc3c(cc2s1)OCO3	-	67.0	-	-	-
CCCc1cc(=O)oc2c(C)c(OCC(=O)NCCCn3ccnc3)ccc12	-	-	.	-	.
N#Cc1c(N2CCCC2)ccc(Br)c1Cl	-	-	.	-	.
CCc1ccc(Nc2cnn(-c3nc4ccccc4s3)c(=O)c2Cl)cc1	-	-	65	-	-
COc1ccc(C(=O)CSc2nnc(C3CCCCC3)n2N)c(OC)c1	-	-	53.0	-	-
COc1ccc(N2CCN(Cc3cc(OC)c(O)c([N+](=O)[O-])c3)CC2)cc1	-	-	-	-	-
CCc1ccc2c(c1)C(=O)c1ccccc1C2=O	-	?	-	81	-
O=C1C2C3C=CC(C3=C(c3ccccc3)c3ccccc3)C2C(=O)N1Cc1ccccc1 (stereo not given)	-	-	-	-	-
Cc1nn(C)c(C(=O)Nc2ccn(Cc3c(F)c(F)cc(F)c3F)n2)c1[N+](=O)[O-]	-	-	-	-	-
CCOC(=O)CSc1ccc(C(=O)NCCCN2CCOCC2)cc1[N+](=O)[O-]	-69	-	.	-	.
N#C/C(=C\c1ccccn1)c1ccccn1	-60	-	.	-	.
Cc1ccc(NC2=NC(c3ccc(F)cc3)n3c(nc(C)cc3=O)N2)cc1 (stereo not given)	-	-	.	-	.
COc1ccccc1N1CCN(c2ccc(-c3ccccc3)nn2)CC1	-	-	64	-	-
CCN(CC(=O)Nc1ccccc1OC)C(=O)c1ccc(N(C)S(=O)(=O)c2ccc(C)cc2)cc1	-	-	.	-	.
O=C1CN(C(=O)c2ccc(Br)o2)C(c2ccc(F)cc2)c2cc(F)ccc2N1 (stereo not given)	-	-	95.2	-	-
C[n+]1c(/C=C/c2ccc3c(c2)OCO3)ccc2ccccc21	-72	-	77	-	-
CC1CN(c2nc3ccccc3nc2C(C#N)C(=O)OC2CCCCC2)CC(C)O1 (stereo not given)	-	62.9	64.2	-	-
Cc1ccc(C(=O)CC2C(=O)N(c3ccccc3)C(=S)N2c2ccccc2)cc1 (stereo not given)	-	-	59	-	-
CCOc1ccc(C(C)=O)cc1CSc1nnnn1-c1ccc(O)cc1	-	-	60	-	-
Cc1nn(Cc2noc(C(=O)NCc3ccccn3)n2)c(C)c1Br	-	-	.	-	.
CCOC(=O)c1c(NC(=O)CN2CCCCC2)sc2c1CCN(C(=O)OCC)C2	-	60	-	-	-
CCc1nnc(NC(=O)CN2CCN(Cc3ccccc3Cl)CC2)s1	-	-	.	-	.
Cc1c(Cl)cccc1NC(=S)N1CCC(C(N)=O)(N2CCCCC2)CC1	-	-	-	-	-
O=C(OCCN1C(=O)c2cccc3c(N4CCOCC4)ccc(c23)C1=O)c1cc(Cl)cc(Cl)c1	.	.	71.0	.	-
CCOC(=O)CC1COc2ccccc2N1C(=O)c1cccc([N+](=O)[O-])c1 (stereo not given)	-	-	.	-	.
SMILES	HSF1 inh	T cruzi inh	Lmaj promast	HSF-1 act	Hsp70 act
CC(C)CNC(=O)c1ccc(NC(=O)c2ccccc2[N+](=O)[O-])cc1	-	-	-	-	-
N#C/C(=C\c1cccs1)C(=O)Nc1nccs1	-	-	-	60	-
O=C1OC(c2ccc(F)cc2)=N/C1=C\C=C/c1ccccc1	-	-	.	-	.
Cc1cc(C)c(OCCCCCNCCO)c(C)c1	-	-	89.7	-	-
CCc1ccccc1N(CC(=O)N1CCc2ccccc2C1)S(C)(=O)=O	-	-	.	-	.
Cc1oc(-c2ccccc2F)nc1CN1CCC(C(=O)NC2CCCCCCC2)CC1	-	-	-	57.4	-
O=C(CCc1c[nH]c2ccccc12)NCCc1ccc(Cl)cc1	-	-	.	54.8	.
CCN(CCO)c1nc(NCc2ccccc2)c2cnn(C)c2n1	-	-	.	-	.
COc1cc(CNCC(C)C)c(Br)cc1OCC(=O)NCc1ccccc1	-	-	96	-	-
Cc1cc(C)c(NC(=O)c2ccc(CNS(=O)(=O)c3cc(C(F)(F)F)ccc3Cl)cc2)c(C)c1	-	-	-	-	-
O=c1[nH]c(CSc2ccccn2)nc2c1oc1ccccc12	-	-	-	108	-
CCc1ccc(-c2nc(CSCC(=O)NCc3ccco3)c(C)o2)cc1	-72	-	-	-	-
COc1ccc(/C=C2\CCc3ccccc3C2=O)cc1Cn1cccn1	-	-	86.4	-	-
Cc1cc(C)cc(NC(=S)N2CCN(Cc3ccccc3)CC2)c1	-	-	-	-	-
O=C(N1CCCCC1)C1(S(=O)(=O)c2ccccc2)CC=CC1	-	-	.	-	.
N#C/C(=C\c1ccccc1[N+](=O)[O-])c1nc(C2CC2)cs1	-	-	-	51	-
O=C1Nc2ccccc2/C1=C/c1ccccc1F	-	-	.	-	.
O=C(CC(SCc1ccco1)c1ccc(O)cc1)c1cccs1 (stereo not given)	-	-	-	-	-
COc1ccc(/C=N/NC(=O)c2ccc3c(c2)OCO3)cc1	-	-	.	-	.
COc1ccc(/C=C2\SC(c3ccc(C)cc3)=NC2=O)cc1OC	-	-	-	-	-
NC(=O)c1ccc2c(=O)n3c(-c4cccs4)csc3nc2c1	-	-	.	-	.
CCC(=O)c1ccc(OCC(=O)OCC(=O)c2cc(C)n(C)c2C)cc1	-	-	.	-	.
Cc1cc(NC(=O)c2ccc(C)c(C)c2)no1	-	-	.	61	.
CC(C)NCC(O)COC1CCC(C(C)(C)C)CC1 (stereo not given)	-	57.0	90.2	-	-
COc1ccc(OC)c2c1cc(C(=O)N[C@H](C(=O)N1CCC(C(=O)O)CC1)C(C)C)n2C	-	-	.	-	.
SMILES	HSF1 inh	T cruzi inh	Lmaj promast	HSF-1 act	Hsp70 act
Cc1ccc(OC(F)F)c(NC(=O)Nc2cccc(C(F)(F)F)c2)c1	-	55	-	-	-
O=C(NCc1ccccc1)C1=C[C@@H](c2ccc(Br)cc2)C[C@@H](OCc2ccc(CO)cc2)O1	-	-	54.9	-	-
COc1cc2c(cc1OC)C(c1cccs1)N(C(=O)c1ccncc1)CC2 (stereo not given)	-	-	-	-	-
COCc1cc(C)nc(Nc2ccccc2OC)c1C#N	-	-	.	-	.
Cc1nn(-c2ccccc2)c(Cl)c1/C=C1\SC(=S)N(C)C1=O	-	-	53	-	-
CCc1ccc(NC(=O)C(CC)Sc2nc3cc4c(cc3c(=O)n2Cc2ccco2)OCO4)cc1 (stereo not given)	-	-	-	-	-
COc1ccc([N+](=O)[O-])c(S(=O)(=O)c2ccccc2)n1	-	-	.	-	.
CC(C)CC(c1nnnn1Cc1ccc(F)cc1)N1CCC(C(N)=O)CC1 (stereo not given)	.	-	-	.	-
O=C(CSc1nnc(-c2ccc(Br)o2)n1Cc1ccccc1)c1ccccc1F	-	-	-	72.4	-

Screening data as filed in PubChem BioAssay.
